Results: paper PMC11865470 (Communications Biology, 2025)
Residue numbers refer to the chain shown, from its start. Like-named read-outs stand apart in the source and are kept apart here. Each block holds one molecule with its values, some of them ahead of it.

Experiments:
Otop1 channel = conditions: cited from earlier work
mOtop1/R554A = biological target: T1, mOtop1/R554A (Mus musculus, UniProt Q80VM9, R554A); experiment: patch-clamp, mOtop1 mutant; type: cell-based; conditions: 1 mM Zn2+
T1 sequence (Q80VM9 1-600 R554A): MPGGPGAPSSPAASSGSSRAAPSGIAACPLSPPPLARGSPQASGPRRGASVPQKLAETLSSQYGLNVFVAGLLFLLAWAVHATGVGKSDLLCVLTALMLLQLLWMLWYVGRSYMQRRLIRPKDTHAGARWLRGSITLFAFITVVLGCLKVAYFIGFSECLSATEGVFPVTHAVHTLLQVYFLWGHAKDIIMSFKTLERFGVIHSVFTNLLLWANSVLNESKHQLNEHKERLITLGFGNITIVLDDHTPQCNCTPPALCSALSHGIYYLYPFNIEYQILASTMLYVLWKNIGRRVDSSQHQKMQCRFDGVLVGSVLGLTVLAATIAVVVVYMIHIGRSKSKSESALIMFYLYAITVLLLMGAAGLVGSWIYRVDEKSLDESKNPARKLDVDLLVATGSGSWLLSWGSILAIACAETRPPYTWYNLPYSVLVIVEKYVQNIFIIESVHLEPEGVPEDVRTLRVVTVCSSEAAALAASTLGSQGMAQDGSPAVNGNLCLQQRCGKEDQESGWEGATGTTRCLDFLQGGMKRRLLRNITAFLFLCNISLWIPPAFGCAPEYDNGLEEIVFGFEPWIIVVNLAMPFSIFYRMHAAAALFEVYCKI

[1] = biological target: T2, mouse Otop1 (mOtop1) channels (Mus musculus, UniProt Q80VM9); type: cell-based; conditions: read-out: IC50, inhibition of mOtop1 currents, n = 5-6
T2 sequence (Q80VM9 1-600): T1 sequence (Q80VM9 1-600 R554A) with A554R

[2] = system: HEK293 cells expressing merely pHmScarlet-mTurquise2; experiment: live cell intracellular pH imaging; type: cell-based; conditions: pH 5.0; nontransfected cells
Procedure, shortened: (§1)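 HEK293 cells were electroporated (180 V, 25 ms) with pHmScarlet-mTurquise2, with or without mOtop1, and imaged 24 h later. Cells sat in pH 7.4 solution (mM: 140 KCl, 10 NaCl, 1 MgCl2, 20 HEPES), then were shifted to pH 8.5 (Tris), 6.0 (MES) or 5.0 (HomoPIPES). Test compound was 10 μM in the stimulus solution, with acetic acid pH 5.0 as positive control. FpHmScarlet/FmTurquise2 ratio read every 2 s.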

[3] = biological target: T3, mOtop1 channels co-expressed in HEK293 cells (Mus musculus, UniProt Q80VM9); experiment: live cell intracellular pH imaging; type: cell-based; conditions: pH 5.0; mOtop1 transfected cells
T3 sequence (Q80VM9 1-600): T1 sequence (Q80VM9 1-600 R554A) with A554R
Procedure, shortened: as §1

mOtop1 channel = conditions: read-out: EC50, activating Otop1 currents; neutral and acidic conditions; cited from earlier work

SMILES: Nc1c(S(=O)(=O)O)cc(Nc2ccc(Nc3nc(Cl)nc(Nc4ccccc4S(=O)(=O)O)n3)c(S(=O)(=O)O)c2)c2c1C(=O)c1ccccc1C2=O [Cibacron Blue 3G-A]
action on Otop1 (Otop1 channel): moderate antagonist

effect on mOtop1/R554A currents (mOtop1/R554A): significantly inhibited
IC50 ([1]; currents activated by pH 5.5 alone): 72 ± 9 µM
IC50 ([1]; currents activated by pH 5.5 with 10 μM MFaN): 58 ± 13 µM
SMILES: [Zn+2] [Zn^2+]

pHi change, positive control [3]: triggered dramatical pHi dropdown
SMILES: CC(=O)O [acetic acid, reference compound]
pHi change, positive control [2]: triggered dramatical pHi dropdown

SMILES: Cc1ccc(C(C)C)cc1O [carvacrol]
EC50 (mOtop1 channel): ~700 µM
